{"source": "paper PMC7033594", "about": "(iScience, 2020)", "key": {"full-length AtTSPO [1]": {"molecular_target": "T1, full-length AtTSPO (Arabidopsis thaliana, UniProt O82245)", "T1 sequence (O82245 1-196)": "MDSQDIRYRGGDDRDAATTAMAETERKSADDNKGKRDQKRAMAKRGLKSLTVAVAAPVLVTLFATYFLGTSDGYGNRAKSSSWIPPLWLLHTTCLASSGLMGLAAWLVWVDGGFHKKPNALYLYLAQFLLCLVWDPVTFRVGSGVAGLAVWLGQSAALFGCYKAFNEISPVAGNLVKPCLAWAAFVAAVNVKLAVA", "assay": "Microscale thermophoresis, PI", "format": "binding", "summary_of_the_method": "(§1)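 Microscale thermophoresis used His-tag labelling with RED-tris-NTA. Full-length or N-terminally truncated 10His protein from yeast was titrated against a PI(4,5)P2 concentration gradient in 50 mM Tris pH 8.0, 200 mM NaCl, 10% glycerol, 2% DDM and protease inhibitors. Laser power was 10, 20 or 40%. Values are mean ± SD of three experiments, with Kd from non-linear regression.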"}, "AtTSPO^ΔN [2]": {"molecular_target": "T2, AtTSPO^ΔN (Arabidopsis thaliana, UniProt O82245)", "T2 sequence (O82245 42-196)": "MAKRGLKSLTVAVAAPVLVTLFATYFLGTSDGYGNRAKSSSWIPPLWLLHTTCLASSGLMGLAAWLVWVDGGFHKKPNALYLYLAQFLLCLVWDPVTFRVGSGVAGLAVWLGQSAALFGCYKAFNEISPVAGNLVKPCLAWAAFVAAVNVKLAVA", "assay": "Microscale thermophoresis, PI", "format": "binding", "details": "RED-tris-NTA label", "summary_of_the_method": "as §1"}, "AtTSPO^Nter [3]": {"molecular_target": "T3, AtTSPO^Nter (Arabidopsis thaliana, UniProt O82245)", "T3 sequence (O82245 1-49)": "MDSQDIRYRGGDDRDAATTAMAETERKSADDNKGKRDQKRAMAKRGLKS", "assay": "NMR 1H-15N HSQC titration of AtTSPO^Nter with lipids", "format": "binding"}, "full-length AtTSPO [4]": {"molecular_target": "T1, full-length AtTSPO", "assay": "Protein-lipid overlay", "format": "binding", "summary_of_the_method": "(§2)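 Lipids were spotted on nitrocellulose and air-dried 1 h: PA from CHCl3, and PI3P, PI4P and PI(4,5)P2 from 2% DDM. Commercial PIP strips were also used. Membranes were blocked in 3% BSA in TBS-Tween, incubated with purified protein in blocking buffer for 3 h at room temperature, then probed with primary and HRP secondary antibodies and developed by ECL.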"}, "AtTSPO^Nter [5]": {"molecular_target": "T3, AtTSPO^Nter", "assay": "Protein-lipid overlay with purified AtTSPO N-terminal peptide", "format": "binding", "summary_of_the_method": "as §2"}, "mTSPO": {"molecular_target": "mTSPO (Mus musculus, UniProt P50637)", "sequence (P50637 whole entry)": "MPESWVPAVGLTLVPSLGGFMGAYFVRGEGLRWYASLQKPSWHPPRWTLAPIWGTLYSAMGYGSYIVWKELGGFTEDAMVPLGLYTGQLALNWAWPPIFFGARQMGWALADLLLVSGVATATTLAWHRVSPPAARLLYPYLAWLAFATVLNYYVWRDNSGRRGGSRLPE", "assay": "Protein-lipid overlay with purified mouse TSPO", "format": "binding", "summary_of_the_method": "as §2"}, "[6]": {"molecular_target": "T4, AtTSPO-PIP2;7 interaction (Arabidopsis thaliana, UniProt O82245)", "T4 sequence (O82245 1-196)": "T1 sequence (O82245 1-196)", "T4 sequence (P93004 1-280 partner)": "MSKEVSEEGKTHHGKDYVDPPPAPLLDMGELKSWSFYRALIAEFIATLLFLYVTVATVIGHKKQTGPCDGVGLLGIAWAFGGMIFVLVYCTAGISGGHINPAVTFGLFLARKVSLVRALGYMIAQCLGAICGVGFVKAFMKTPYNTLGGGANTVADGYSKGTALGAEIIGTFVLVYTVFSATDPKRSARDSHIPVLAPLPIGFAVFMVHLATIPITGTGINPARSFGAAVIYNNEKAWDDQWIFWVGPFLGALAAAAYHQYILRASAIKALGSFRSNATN", "assay": "Microscale thermophoresis of YFP-PIP2", "format": "binding", "details": "50 μM lipid in trans", "summary_of_the_method": "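The aquaporin (mVenus-tagged YFP-PIP2;7) was a DDM-solubilised microsomal fraction from transgenic Arabidopsis seedlings. It was titrated against a range of AtTSPO concentrations, with 50 µM PI(4,5)P2, phosphatidylcholine, or no lipid added. Buffer was 50 mM Tris pH 8.0, 200 mM NaCl, 10% glycerol, 2% DDM. YFP was read through the green filter. Normalised data from three experiments (mean ± SD) were fitted by non-linear regression.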"}, "full-length AtTSPO [7]": {"molecular_target": "T1, full-length AtTSPO", "assay": "Microscale thermophoresis, phosphatidic acid titrated against full-length AtTSPO", "format": "binding", "details": "protein labeled with NT-647-NHS, non-linear fitting", "summary_of_the_method": "(§3)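 Microscale thermophoresis was run on a Monolith NT115. Lysine residues of yeast-derived full-length protein or bacterially expressed N-terminal peptide were labelled with NT-647-NHS. Labelled protein was titrated against a PA concentration gradient in 50 mM Tris pH 8.0, 200 mM NaCl, 10% glycerol, 2% DDM and protease inhibitors. LED power was 100%. Kd came from non-linear fitting of normalised fluorescence.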"}, "[8]": {"molecular_target": "T5, N-terminal peptide (AtTSPO^Nter) (Arabidopsis thaliana, UniProt O82245)", "T5 sequence (O82245 1-49)": "T3 sequence (O82245 1-49)", "format": "binding", "details": "thermophoresis; peptide labeled with NT-647-NHS; non-linear fitting", "summary_of_the_method": "as §3"}, "AtTSPO^ΔN [9]": {"molecular_target": "T2, AtTSPO^ΔN", "assay": "Membrane-spotted PA gradient / PA pull-down with AtTSPO^ΔN", "format": "binding", "details": "membrane-spotted gradient of PA", "summary_of_the_method": "as §2"}, "PLC activity": {"test_system": "PLC activity", "assay": "PLC activity in seedlings after ABA treatment", "format": "in vivo, Arabidopsis", "details": "50 μM ABA for 24 h", "summary_of_the_method": "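Ten-day-old seedlings grown on MS agar were incubated 24 h in the dark in liquid half-strength MS with or without 50 µM ABA. PLC activity in seedling extracts was measured in triplicate with the EnzCheck direct PLC kit. Fluorescence was normalised to the kit's Bacillus cereus PC-PLC. Groups were compared by one-way ANOVA with Tukey's test.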"}, "[10]": {"test_system": "PI(4,5)P2 biosensor in Arabidopsis suspension cells", "assay": "PI", "format": "cell-based", "details": "50 µM ABA for 24h"}}}
{"molecule": "CCCCCCCC/C=C\\CCCCCCCC(=O)OC[C@H](COP(=O)(O)O[C@@H]1[C@H](O)[C@H](O)[C@@H](OP(=O)(O)O)[C@H](OP(=O)(O)O)[C@H]1O)OC(=O)CCCCCCC/C=C\\CCCCCCCC", "note": "[PI(4,5)P2, 1,2-dioleoyl-sn-glycero-3-phospho-(1’-myo-inositol-4’,5’-bisphosphate)]", "values": [{"measurement": "Kd", "setting": "full-length AtTSPO [1]", "result": "2300 ± 700", "unit": "µM"}, {"measurement": "binding to AtTSPO^ΔN", "setting": "AtTSPO^ΔN [2]", "result": "no binding was observed"}, {"measurement": "Kd", "setting": "AtTSPO^Nter [3]", "result": "~150", "unit": "µM"}, {"measurement": "binding to purified full-length AtTSPO", "setting": "full-length AtTSPO [4]", "result": "could bind"}, {"measurement": "binding to N-terminal peptide of AtTSPO", "setting": "AtTSPO^Nter [5]", "result": "could bind"}, {"measurement": "binding to mTSPO", "setting": "mTSPO", "result": "did not bind"}, {"measurement": "AtTSPO and Venus-PIP2;7 interaction", "setting": "[6]", "result": "clearly indicating a protein-protein interaction"}]}
{"molecule": "phosphatidic acid [PA]", "values": [{"measurement": "Kd", "setting": "full-length AtTSPO [7]", "result": 2100, "unit": "µM"}, {"measurement": "Kd", "setting": "[8]", "result": 3300, "unit": "µM"}, {"measurement": "binding to purified full-length AtTSPO", "setting": "full-length AtTSPO [4]", "result": "bound"}, {"measurement": "binding to AtTSPO^ΔN", "setting": "AtTSPO^ΔN [9]", "result": "could not bind"}]}
{"molecule": "PI4P", "values": [{"measurement": "binding to purified full-length AtTSPO", "setting": "full-length AtTSPO [4]", "result": "could bind"}, {"measurement": "binding to N-terminal peptide of AtTSPO", "setting": "AtTSPO^Nter [5]", "result": "could bind"}]}
{"molecule": "PI5P", "values": [{"measurement": "binding to purified full-length AtTSPO", "setting": "full-length AtTSPO [4]", "result": "could bind"}, {"measurement": "binding to N-terminal peptide of AtTSPO", "setting": "AtTSPO^Nter [5]", "result": "could bind"}]}
{"molecule": "PI(3,4)P2", "values": [{"measurement": "binding to purified full-length AtTSPO", "setting": "full-length AtTSPO [4]", "result": "bound all tested PIs except PI(3,4)P2"}]}
{"molecule": "CC1=CC(=O)CC(C)(C)[C@@]1(O)/C=C/C(C)=C\\C(=O)O", "note": "[ABA, abscisic acid]", "values": [{"measurement": "effect on PLC activity", "setting": "PLC activity; KO TSPO seedlings", "result": "no effect"}, {"measurement": "increase of PLC activity", "setting": "PLC activity; OE TSPO seedlings", "result": "~4", "unit": "fold"}, {"measurement": "enhancement of PLC activity compared with untreated samples", "setting": "PLC activity; WT seedlings", "result": "~20", "unit": "%"}, {"measurement": "effect on PLC activity", "setting": "PLC activity; seedlings overexpressing N-terminally truncated AtTSPO", "result": "no effect"}, {"measurement": "distribution of the PI(4,5)P2 biosensor", "setting": "[10]", "result": "partial redistribution of the PI(4,5)P2 biosensor from the PM to the cytosol"}]}
{"molecule": "phosphatidylcholine [PC]", "values": [{"measurement": "AtTSPO and Venus-PIP2;7 interaction", "setting": "[6]", "result": "no interaction"}]}
{"molecule": "phosphatidylserine [PS]", "values": [{"measurement": "binding to purified full-length AtTSPO", "setting": "full-length AtTSPO [4]", "result": "bound"}]}
{"molecule": "PI3P", "values": [{"measurement": "binding to purified full-length AtTSPO", "setting": "full-length AtTSPO [4]", "result": "could bind"}, {"measurement": "binding to N-terminal peptide of AtTSPO", "setting": "AtTSPO^Nter [5]", "result": "could bind"}, {"measurement": "binding to mTSPO", "setting": "mTSPO", "result": "bind"}]}
